The test system of data set [1] is Mus musculus. Briefly: Antidepressant activity was assessed from the ability to antagonize reserpine-induced palpebral ptosis on peroral administration in mice.;Value ranges from (0.9-3.1). It counts as functional.
Data set [2] relates to Mus musculus. Briefly: Pentylenetetrazole antagonistic activity on peroral administration in mice; inactive at this dose. Format: functional.
Data set [3] has as its system Mus musculus. In words: Amphetamine antagonistic activity on peroral administration in mice.;value ranges from (5.1-5.9). It counts as functional.
The test system of data set [4] is Mus musculus. Briefly: Antidepressant activity was assessed from the ability to antagonize reserpine-induced hypothermia on peroral administration in mice;value ranges from (13.5-19.1). It counts as functional.
Data set [5] is filed under the species Sus scrofa. Briefly: Tested for in vitro reuptake inhibition of [3H]-5-hydroxy tryptamine in pig frontal synaptosomes. It counts as functional. The following applies: Brain. The gist of the method:
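Synaptosomes from frontal cortex of slaughterhouse pig brain take up [3H]-5-HT (4 nM) with the compound present. Nonspecific uptake is defined with chlorimipramine and also by incubating at 0–4 °C without drug. IC50 for specific uptake by log-probit analysis, four concentrations, each in triplicate.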

Data set [6] is filed under the species Sus scrofa. Briefly: Tested for in vitro reuptake inhibition of [3H]dopamine in pig striatal synaptosomes. It counts as functional. The following applies: Brain. The method, boiled down: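 Pig corpus striatum synaptosomes (slaughterhouse brains) take up [3H]DA (2 nM) with the compound present. Nonspecific transport is defined with benztropine and also by incubation at 0–4 °C without drug. IC50 for specific uptake by log-probit analysis over four concentrations, each in triplicate.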

Data set [7] is filed under the species Sus scrofa. Briefly: Tested for in vitro reuptake inhibition of [3H]norepinephrine in pig occipital synaptosomes. Format: functional. The conditions noted are these: Brain. The method, boiled down: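 [3H]NE (15 nM) uptake into occipital cortex synaptosomes from slaughterhouse pig brain, measured with the compound present. Nonspecific transport is defined with desipramine and also by incubation at 0–4 °C without drug. IC50 for specific uptake from log-probit analysis, four concentrations, each in triplicate.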

Data set [8] relates to Mus musculus. Briefly: Compound dose that causes lethality (acute toxicity) was determined by administering perorally in mice. Format: organism-based. The following applies: in vivo, po.
Data set [9] concerns Mus musculus. Briefly: Antidepressant activity was assessed from the ability to antagonize reserpine-induced palpebral ptosis on peroral administration in; inactive at this dose. It counts as functional.
Data set [10] relates to Mus musculus. In words: Pentylenetetrazole antagonistic activity on peroral administration in mice; inactive at this dose.. Format: functional.
For data set [11], the system named is Mus musculus. In words: Amphetamine antagonistic activity on peroral administration in mice; inactive at this dose. Format: functional.
Data set [12] has as its system Mus musculus. Briefly: Antidepressant activity was assessed from the ability to antagonize reserpine-induced hypothermia on peroral administration in mice;inactive at this dose.. Format: functional.
Data set [13] has as its system Mus musculus. Briefly: Antidepressant activity was assessed from the ability to antagonize reserpine-induced palpebral ptosis on peroral administration in mice;value ranges from (2.7-5.4.). Format: functional.
For data set [14], the system named is Mus musculus. In words: Amphetamine antagonistic activity on peroral administration in mice; value ranges from (7.4-19.7.). It counts as functional.
Data set [15] has as its system Mus musculus. Briefly: Antidepressant activity was assessed from the ability to antagonize reserpine-induced hypothermia on peroral administration in mice;value ranges from (11.1-31.). It counts as functional.
Data set [16] deals with Mus musculus. In words: Antidepressant activity was assessed from the ability to antagonize reserpine-induced palpebral ptosis on peroral administration in mice; Value ranges from (1.3-3.4). Format: functional.
Data set [17] concerns Mus musculus. Briefly: Pentylenetetrazole antagonistic activity on peroral administration in mice; Value ranges from (24.5-41.4). Format: functional.
The test system of data set [18] is Mus musculus. In words: Amphetamine antagonistic activity on peroral administration in mice; Value ranges from (29.4-65.9). Format: functional.

Our source for the ED, IC50 and LD values is ChEMBL document CHEMBL1123586, “3-[(2-ethoxyphenoxy)methyl]piperidine derivatives. Synthesis and antidepressant activity” (J Med Chem, 1987).

The term IC50 denotes the point on the concentration scale where inhibition reaches its midpoint. Read a low IC50 as greater potency. In the case of `CCOc1ccccc1OCC1(O)CCCNC1` (stereo not given), the ED in the data set on Mus musculus [1] was 1.5 mg/kg; with Mus musculus [2], greater than 50 mg/kg; with Mus musculus [3], 5.5 mg/kg; with Mus musculus [4], 15.2 mg/kg. The IC50 worked out at 65 µM in the data set listed under Sus scrofa [5], 20 µM in the data set listed under Sus scrofa [6] and 0.66 µM in the data set listed under Sus scrofa [7]. The same compound came in with an LD with Mus musculus [8] of 150 mg/kg.

As for `CCOc1ccccc1OCC1(OC)CCCNC1` (stereo not given), the ED in the data set with Mus musculus [9] is greater than 25 mg/kg; in the data set with Mus musculus [10], greater than 50 mg/kg; in the data set on Mus musculus [11], greater than 50 mg/kg; with Mus musculus [12], greater than 25 mg/kg. In addition, the IC50 in the data set filed under Sus scrofa [5] came to 110 µM; in the data set listed under Sus scrofa [6], 68 µM; in the data set filed under Sus scrofa [7], 1.3 µM. In addition, the LD with Mus musculus [8] amounted to 200 mg/kg.

As to `CCOc1ccccc1OCC1CCCNC1` (stereo not given), the ED in the data set with Mus musculus [13] is 3.7 mg/kg; in the data set on Mus musculus [2], greater than 50 mg/kg; in the data set on Mus musculus [14], 9.4 mg/kg; with Mus musculus [15], 17 mg/kg. For the same compound, the values for the IC50 in the data set listed under Sus scrofa [5], in the data set filed under Sus scrofa [6] and in the data set listed under Sus scrofa [7] were 95 µM, 62 µM and 0.97 µM, respectively. Further, the LD with Mus musculus [8] stood at 300 mg/kg.

For `CNCCCN1c2ccccc2CCc2ccccc21` [DESIPRAMINE], the ED with Mus musculus [16] was found to be 1.8 mg/kg; in the data set on Mus musculus [17], 33.1 mg/kg; in the data set with Mus musculus [18] it was 40.3 mg/kg. Moreover, the IC50 was 0.42 µM in the data set listed under Sus scrofa [5], 6.1 µM in the data set filed under Sus scrofa [6] and 0.0032 µM in the data set filed under Sus scrofa [7]. The compound further showed an LD with Mus musculus [8] of 300 mg/kg.

Regarding `CCOc1ccccc1OCC1CNCCO1` (stereo not given) [VILOXAZINE], the IC50 in the data set listed under Sus scrofa [5] was determined as 20 µM; in the data set listed under Sus scrofa [6], 38 µM; in the data set filed under Sus scrofa [7], 0.22 µM. The compound further displayed an LD in the data set with Mus musculus [8] of 600 mg/kg.
